Measured values as given in ChEMBL document CHEMBL4321805, “A Conformational Restriction Strategy for the Identification of a Highly Selective Pyrimido-pyrrolo-oxazine mTOR Inhibitor” (J Med Chem, 2019).

What was measured:
CYP1A2 [1] = target: T1, CYP1A2 (Homo sapiens, UniProt P05177); assay: Substrate activity at recombinant human CYP1A2 expressed in baculovirus infected insect cells assessed as parent compound remaining at 1 uM incubated for 60 mins in absence of NADP+-regenerating system by LC-MS analysis; format: ADME; conditions: read-out: Stability
T1 sequence (P05177 whole entry): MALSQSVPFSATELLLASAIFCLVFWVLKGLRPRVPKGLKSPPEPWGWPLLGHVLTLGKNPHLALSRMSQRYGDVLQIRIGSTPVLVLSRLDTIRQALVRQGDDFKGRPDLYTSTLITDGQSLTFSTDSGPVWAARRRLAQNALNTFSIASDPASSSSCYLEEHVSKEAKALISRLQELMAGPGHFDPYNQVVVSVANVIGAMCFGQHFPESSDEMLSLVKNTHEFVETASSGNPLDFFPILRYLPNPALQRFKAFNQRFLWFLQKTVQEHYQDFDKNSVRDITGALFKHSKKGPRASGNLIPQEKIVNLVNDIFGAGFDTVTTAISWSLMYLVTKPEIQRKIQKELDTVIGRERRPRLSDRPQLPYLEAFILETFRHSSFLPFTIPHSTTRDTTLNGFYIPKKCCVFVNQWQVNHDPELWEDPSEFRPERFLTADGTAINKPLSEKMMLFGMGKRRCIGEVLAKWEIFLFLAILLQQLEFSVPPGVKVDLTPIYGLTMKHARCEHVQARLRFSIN
Summary of the method: (§1)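 Baculovirus/insect-cell Supersomes, each expressing a single human CYP, at 25 pmol/mL. Compound at 1 μM (0.25% DMSO), 37 °C, 60 min. Reactions run with a NADP+-regenerating cofactor mix or, as negative control, without cofactors and glucose-6-phosphate dehydrogenase. Stopped with ACN containing internal standard. Duplicates; % remaining from absolute amounts.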

[2] = target: Serine/threonine-protein kinase mTOR (Homo sapiens, UniProt P42345); assay: Inhibition of alexa fluor 647-labeled kinase tracer 314 binding to recombinant human N-terminal GST-fused mTOR (1360 to 2549 residues) expressed in baculovirus expression system by TR-FRET assay
Summary of the method: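 LanthaScreen TR-FRET tracer displacement. GST-fused truncated mTOR (aa 1360–2549) detected with Eu-anti-GST antibody (2 nM). […] Buffer: 50 mM HEPES, 5 mM MgCl2, 1 mM EGTA, 0.01% Pluronic F-127. Ki derived from displacement.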

[3] = target: Phosphatidylinositol 4,5-bisphosphate 3-kinase catalytic subunit beta isoform (Homo sapiens, UniProt P42338); assay: Binding affinity to human wild-type partial length PI3Kbeta (P118 to S1070 residues) expressed in mammalian expression system by kinome scan assay
Phosphatidylinositol 4,5-bisphosphate 3-kinase catalytic subunit beta isoform, sequence (P42338 whole entry, the tested form may be a part, canonical isoform): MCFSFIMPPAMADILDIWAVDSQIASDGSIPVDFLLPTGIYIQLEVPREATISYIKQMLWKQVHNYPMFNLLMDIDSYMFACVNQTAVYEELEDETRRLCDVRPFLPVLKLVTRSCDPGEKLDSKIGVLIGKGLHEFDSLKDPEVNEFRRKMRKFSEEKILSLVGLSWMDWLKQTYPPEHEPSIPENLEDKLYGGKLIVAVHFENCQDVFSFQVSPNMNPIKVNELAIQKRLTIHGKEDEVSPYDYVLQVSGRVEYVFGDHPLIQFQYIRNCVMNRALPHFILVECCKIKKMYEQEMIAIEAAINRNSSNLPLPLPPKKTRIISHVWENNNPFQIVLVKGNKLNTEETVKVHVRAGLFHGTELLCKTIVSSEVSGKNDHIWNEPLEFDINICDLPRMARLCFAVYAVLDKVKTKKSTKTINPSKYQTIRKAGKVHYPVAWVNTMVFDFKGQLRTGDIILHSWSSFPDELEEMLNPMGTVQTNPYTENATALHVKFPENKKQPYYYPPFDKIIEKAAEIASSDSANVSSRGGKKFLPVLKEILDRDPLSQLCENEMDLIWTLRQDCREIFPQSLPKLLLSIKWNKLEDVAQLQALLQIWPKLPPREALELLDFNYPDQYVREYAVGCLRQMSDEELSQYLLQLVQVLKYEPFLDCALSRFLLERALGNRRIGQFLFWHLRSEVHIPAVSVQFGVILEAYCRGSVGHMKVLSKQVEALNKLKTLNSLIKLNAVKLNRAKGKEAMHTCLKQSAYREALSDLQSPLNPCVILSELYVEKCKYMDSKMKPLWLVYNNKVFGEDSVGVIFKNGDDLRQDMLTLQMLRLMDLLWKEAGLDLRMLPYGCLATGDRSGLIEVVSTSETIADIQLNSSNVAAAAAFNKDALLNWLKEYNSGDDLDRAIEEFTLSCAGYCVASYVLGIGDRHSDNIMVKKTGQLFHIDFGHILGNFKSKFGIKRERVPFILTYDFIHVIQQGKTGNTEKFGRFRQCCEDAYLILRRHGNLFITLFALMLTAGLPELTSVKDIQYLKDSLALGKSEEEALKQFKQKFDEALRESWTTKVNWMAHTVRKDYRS
Summary of the method: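 DNA-tagged kinases competed against immobilized ligand with an 11-point 3-fold serial dilution starting from 30 μM. Kinase bound measured by qPCR of the DNA tags. Kd from standard dose–response curves with the Hill equation (Hill slope −1); mean of duplicate experiments.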

[4] = target: Phosphatidylinositol 4-kinase beta (Homo sapiens, UniProt Q9UBF8); assay: Binding affinity to wild-type human full-length PI4Kbeta (M1 to M828 residues) expressed in mammalian expression system by kinome scan assay
Phosphatidylinositol 4-kinase beta, sequence (Q9UBF8 whole entry, the tested form may be a part): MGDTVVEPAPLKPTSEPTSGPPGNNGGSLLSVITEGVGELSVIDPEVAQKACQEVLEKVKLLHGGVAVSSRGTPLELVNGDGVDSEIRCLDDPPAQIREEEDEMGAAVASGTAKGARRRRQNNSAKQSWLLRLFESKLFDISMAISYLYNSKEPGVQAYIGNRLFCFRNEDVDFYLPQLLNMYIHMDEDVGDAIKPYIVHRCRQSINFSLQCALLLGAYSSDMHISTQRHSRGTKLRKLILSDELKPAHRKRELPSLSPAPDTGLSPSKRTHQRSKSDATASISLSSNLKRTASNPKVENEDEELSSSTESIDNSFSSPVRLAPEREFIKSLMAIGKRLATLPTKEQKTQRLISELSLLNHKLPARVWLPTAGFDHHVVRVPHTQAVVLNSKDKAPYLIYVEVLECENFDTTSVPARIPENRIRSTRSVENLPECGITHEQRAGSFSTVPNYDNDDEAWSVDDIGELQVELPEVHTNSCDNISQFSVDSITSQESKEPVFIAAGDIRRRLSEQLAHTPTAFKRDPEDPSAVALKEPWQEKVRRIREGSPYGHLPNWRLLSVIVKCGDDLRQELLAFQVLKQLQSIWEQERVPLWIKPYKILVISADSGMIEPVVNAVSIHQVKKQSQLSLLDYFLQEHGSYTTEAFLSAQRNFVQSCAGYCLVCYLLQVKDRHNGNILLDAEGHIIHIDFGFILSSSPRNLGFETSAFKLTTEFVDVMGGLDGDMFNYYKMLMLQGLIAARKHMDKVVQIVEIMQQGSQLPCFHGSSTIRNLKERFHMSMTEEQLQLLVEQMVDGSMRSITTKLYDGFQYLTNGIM
Summary of the method: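 Competition binding: compound competes with an immobilized ligand for a DNA-tagged kinase. The 11-point, 3-fold serial dilution starts at 30 μM. Bound kinase is quantified by qPCR of the DNA tag. Kd is fitted to a standard dose–response curve using the Hill equation with slope fixed at −1, and reported as the mean of duplicate experiments.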

Homo sapiens = organism: Homo sapiens; assay: Selectivity ratio of Ki for inhibition of alexa fluor 647-labeled kinase tracer 314 binding to recombinant human full-length N-terminal His6-tagged p110alpha/p85alpha expressed in baculovirus expression system to Ki for inhibition of alexa fluor 647-labeled kinase tracer 314 binding to recombinant human N-terminal GST-fused mTOR (1360 to 2549 residues) expressed in baculovirus expression system
Summary of the method: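 Ratio of Ki values from the TR-FRET tracer 314 displacement assays. p110α: His6-tagged enzyme, biotin anti-His antibody and Eu-streptavidin (2 nM each), tracer at 20 nM, buffer 50 mM HEPES pH 7.5, 10 mM MgCl2, 1 mM EGTA, 0.01% Brij-35. mTOR: GST-mTOR 1360–2549, Eu-anti-GST, tracer 10 nM, HEPES/5 mM MgCl2/EGTA/Pluronic buffer.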

CYP1A2 [5] = target: T1, CYP1A2; assay: Substrate activity at recombinant human CYP1A2 expressed in baculovirus infected insect cells assessed as parent compound remaining at 1 uM incubated for 60 mins in presence of NADP+-regenerating system by LC-MS analysis; format: ADME; conditions: read-out: Stability; summary of the method: as §1
CYP1A1 [6] = target: T2, CYP1A1 (Homo sapiens, UniProt P04798); assay: Substrate activity at recombinant human CYP1A1 expressed in baculovirus infected insect cells assessed as parent compound remaining at 1 uM incubated for 60 mins in presence of NADP+-regenerating system by LC-MS analysis; format: ADME; conditions: read-out: Stability; summary of the method: as §1
T2 sequence (P04798 whole entry): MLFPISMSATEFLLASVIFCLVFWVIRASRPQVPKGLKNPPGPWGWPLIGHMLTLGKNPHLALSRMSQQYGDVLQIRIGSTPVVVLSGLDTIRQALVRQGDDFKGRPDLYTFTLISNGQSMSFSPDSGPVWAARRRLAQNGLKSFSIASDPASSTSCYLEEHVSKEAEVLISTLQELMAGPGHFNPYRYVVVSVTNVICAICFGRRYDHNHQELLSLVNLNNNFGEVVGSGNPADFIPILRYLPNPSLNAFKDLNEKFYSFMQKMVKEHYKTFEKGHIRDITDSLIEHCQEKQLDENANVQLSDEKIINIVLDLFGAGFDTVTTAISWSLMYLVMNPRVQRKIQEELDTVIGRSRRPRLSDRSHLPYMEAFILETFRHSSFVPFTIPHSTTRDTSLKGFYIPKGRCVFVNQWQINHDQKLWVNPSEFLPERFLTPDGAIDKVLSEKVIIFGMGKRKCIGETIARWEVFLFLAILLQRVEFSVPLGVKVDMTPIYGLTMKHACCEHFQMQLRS

CYP1A1 [7] = target: T2, CYP1A1; assay: Drug metabolism assessed as recombinant human CYP1A1-mediated compound hydrolysis by measuring parent compound remaining incubated for 60 mins by LC-HRMS analysis; format: ADME; conditions: read-out: Stability
Summary of the method: (§2)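 Human recombinant CYP1A1 or CYP1A2 Supersomes (25 pmol/mL) incubated with compound at 1 μM (0.25% DMSO) plus NADP+-regenerating cofactors at 37 °C for 60 min. Reaction stopped with ACN containing internal standard. Parent and metabolites expressed as percentage of total peak areas.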

[8] = Stability in human hepatocytes assessed as parent compound remaining at 5 uM after 3 hrs by LC-MS analysis; format: ADME, cell-based, Hepatocyte; conditions: read-out: Stability
Summary of the method: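 Cryopreserved hepatocytes in suspension (200 000 cells/well) in Williams medium E with 2 mM L-glutamine and 25 mM HEPES. Test item at a final 5 μM (0.5% DMSO). Sampled at 0, 15, 60, 90 and 180 min. Precipitated with ACN, then LC–MS. Controls: 7-ethoxycoumarin and hepatocyte-free medium; n = 2.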

CYP1A2 [9] = target: T1, CYP1A2; assay: Drug metabolism assessed as recombinant human CYP1A2-mediated compound hydrolysis by measuring parent compound remaining incubated for 60 mins by LC-HRMS analysis; format: ADME; conditions: read-out: Stability; summary of the method: as §2

remaining at 1 h, 1 µM (CYP1A2 [1]) [%] | Ki [2] [nM] | Kd [3] [nM] | Kd [4] [nM] | Ratio Ki (Homo sapiens) | remaining at 1 h, 1 µM (CYP1A2 [5]) [%] | remaining at 1 h, 1 µM (CYP1A1 [6]) [%] | remaining at 1 h (CYP1A1 [7]) [%] | remaining at 3 h, 5 µM [8] [%] | remaining at 1 h (CYP1A2 [9]) [%] | Compound
94 | 13 | 4100 | > 30000 | 165 | – | – | – | – | – | C[C@@H]1COCCN1c1nc(-c2ccc(N)nc2)nc2c1C[C@@H]1COCCN21
91 | 8 | 7500 | > 30000 | 212 | 92 | 77 | – | – | – | C[C@@H]1COCCN1c1nc(-c2cnc(N)cn2)nc2c1C[C@@H]1COCCN21
91 | 2.5 | 1400 | > 30000 | 214 | 73 | 51 | 73.3 | 93.2 | 99.7 | C[C@@H]1COCCN1c1nc(-c2cnc(N)nc2)nc2c1C[C@@H]1COCCN21
